Data: ChEMBL document CHEMBL1275359, “Pro-apoptotic activity of lipidic α-amino acids isolated from Protopalythoa variabilis” (Bioorg Med Chem, 2010)
Active and inactive are the calls of the source.

Tests used:
Type in all cases: functional, cell-based
SF-295 = assay: Cytotoxicity against human SF295 cells at 5 ug/ml after 72 hrs by MTT assay
Procedure, shortened: (§1)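 Cells kept in log-phase growth in RPMI-1640 with 2 mM glutamine, 10% fetal calf serum, streptomycin and 100 U/ml penicillin at 37 °C, 5% CO₂. Single concentration of 5 µg/ml applied for 72 h. Growth read by MTT, reported as percent growth inhibition relative to untreated cells. Data from three to four experiments.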

MDA-MB-435 = assay: Cytotoxicity against human MDA-MB-435 cells at 5 ug/ml after 72 hrs by MTT assay; procedure, shortened: as §1
HCT-8 = assay: Cytotoxicity against human HCT8 cells at 5 ug/ml after 72 hrs by MTT assay; procedure, shortened: as §1
HL-60 = assay: Cytotoxicity against human HL60 cells at 5 ug/ml after 72 hrs by MTT assay; procedure, shortened: as §1

Measured: Activity

CCCCCCCCC(N)C(=O)OC (stereo not drawn)
active: all assays above

CCCCCCCCCCC(N)C(=O)OC (stereo not drawn)
active: all assays above
